Experimental findings from PubChem BioAssay AID624466 (The Scripps Research Institute Molecular Screening Center, 2012) are described below.

Out of some 360,000 compounds screened, about 5,400 (1.5%) were called active. The sample holds actives, similar compounds and a random draw of the others, so the mix is not that of the screen. Values without a mark were called inactive.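 The calls were made as follows: active = inhibition above a per-plate cutoff, the mean inhibition of test compounds on that plate plus 3 SD (cut at about 49% in these data); inactive = the rest.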

Usually inhibition stands for the relative decrease from the control value, in per cent.

Chain of Trace amine-associated receptor 1 (Homo sapiens) (Q96RJ0 whole entry, looked up): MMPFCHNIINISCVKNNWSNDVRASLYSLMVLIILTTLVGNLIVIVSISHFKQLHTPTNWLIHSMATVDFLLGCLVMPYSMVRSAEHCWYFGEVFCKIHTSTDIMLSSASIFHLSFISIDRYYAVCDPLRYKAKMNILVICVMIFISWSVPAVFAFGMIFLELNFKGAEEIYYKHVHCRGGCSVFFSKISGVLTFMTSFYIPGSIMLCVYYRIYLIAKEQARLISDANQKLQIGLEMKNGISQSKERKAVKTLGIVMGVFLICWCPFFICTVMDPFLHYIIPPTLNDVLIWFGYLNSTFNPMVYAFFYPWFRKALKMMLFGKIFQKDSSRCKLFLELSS

In the test the target is Trace amine-associated receptor 1 (Homo sapiens) (UniProt Q96RJ0). Kind of test: blockers of beta-PEA-driven TAAR1 calcium signal – Fluo-8 calcium fluorescence, CHO RD-HGA16 cells, primary screen (AID 624466).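 Also: 0% = DMSO plus EC80 beta-PEA response and 100% = DMSO alone without agonist.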 Particulars: CHO RD-HGA16 TAAR1, Fluo-8 calcium fluorescence, antagonist; at 3 µM; stronger effect = higher value. The method, boiled down:
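System: CHO RD-HGA16 cells bearing hTAAR1. Reagent: EC80 β-phenethylamine stimulus. Schedule: seeding 17-24 h prior, 75-min 37 °C, 30-min RT dye loading. Signal: Fluo-8 intracellular calcium dye fluorescence, real-time kinetic reads. Read-out: % inhibition from peak post-agonist over basal fluorescence ratio. Benchmarks: vehicle wells and EC80 agonist wells. Replicates: n of 1.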
For the compound `CC(C)[C@@H](C)/C=C/[C@@H](C)[C@H]1CC[C@@H]2[C@]1(C)CCC1[C@]23C=C[C@]2(C[C@@H](O)CC[C@]12C)N(c1ccc([N+](=O)[O-])cn1)O3` (stereo not given in full), the inhibition is -12%. Consider `O=C(NCCN1CCOCC1)/C(=C/c1ccc(F)cc1)NC(=O)c1ccccc1`, for which the inhibition was 1.45%. On to `CCOC(=O)C1C(c2ccc(O)cc2)NC(=O)NC1(O)C(F)(F)F` (stereo not given), for which the inhibition is -14.2%. On to `COC(=O)c1ccc(C23CC4(C2)[C@H](CN(Cc2cccnc2)[C@@H]4c2ccccc2)C3c2ccc(Cl)nc2)cc1` (stereo not given in full), for which the inhibition is 34.6%.

Consider `COc1ccc(NC(=O)c2cn(-c3ccccc3)nc2SC)cc1`, for which the inhibition is -11.6%.

Take `N#Cc1cccc(NC(=O)COC(=O)c2ccccc2C(=O)c2ccc(Cl)c([N+](=O)[O-])c2)c1`: the inhibition was 71.8% (active). Regarding `COCc1cc(N2CCN(C(=O)OC(C)(C)C)C[C@@H]2C)ccc1N1CCN(Cc2ccccc2)[C@H](C)C1`, the inhibition was -3.16%. Take `O=C(NCCCc1ccccc1)C(=O)c1c[nH]c2ccccc12`: the inhibition was -6.38%. Take `O=C(NCCN1CCOCC1)[C@H](Cc1ccccc1)N1C(=O)c2ccccc2C1=O`: the inhibition is -8.4%. In the case of `Cc1ccc(Cn2c(C)c(C(=O)NCc3ccccc3C(F)(F)F)sc2=O)cc1`, the inhibition is 24%. As to `COc1cccc(NC(=O)[C@H](Cc2c[nH]c3ccccc23)NC(=O)[C@@H]2Cc3ccccc3CN2)c1`, the inhibition was 49.5% (active). As to `Cc1nc(N2CCN(c3ccccn3)CC2)c2c(C)c(C(=O)Nc3ccc(F)c(Cl)c3)sc2n1`, the inhibition is -1.25%. Under `Cc1ccc(Cc2c(-c3ccc(Cl)cc3)nc3c4ccccc4ccn23)cc1` stands -7.64%. As for `O=C(NN=Cc1ccco1)C(=O)Nc1ccc(Cl)c([N+](=O)[O-])c1`, the figure is 8.28%. As to `CC(=O)c1ccccc1OCc1ccc(C(=O)c2ccccc2)cc1`, the inhibition was 71.8% (active). On to `O=C(Nc1ccccc1)c1nnsc1S(=O)(=O)c1ccc(Cl)cc1`, for which the inhibition was 59.8% (active). `CC(=O)Nc1ccc(N2CCOCC2)c(C(=O)Nc2cccc(C)c2)c1`: the inhibition is -5.97%. Consider `O=C1c2ccccc2S(=O)(=O)N1CC(O)Cn1c2ccccc2c2ccccc21` (stereo not given), for which the inhibition was 62.3% (active). On to `O=C(CN1CCSCC1)N/N=C/c1ccc(Cl)cc1`, for which the inhibition is -17.2%. `COc1cccc(-c2nc3nc(C)cc(C)n3c2NC2CCCCC2)c1`: the inhibition is -7.98%. As for `CC(C)c1ccc(C=NNc2ccc([N+](=O)[O-])cn2)cc1`, the inhibition is 17.1%. Regarding `CCOC(=O)Cn1c2c(n(-c3ccc(F)cc3)c1=O)C=C(c1ccccc1)[C@@H](C)C(C(=O)N(C)C1CCCCC1)=C2`, the inhibition was -25%. Turning to `Cn1c(SCC(=O)N2CCCc3ccccc32)nc2ccccc2c1=O`, the inhibition was 59.3% (active). On to `CCOC(=O)[C@]12CCCC=C1N(Cc1cccc3ccccc13)C(=O)[C@H](CC(=O)NCC13CC4CC(CC(C4)C1)C3)C2`, for which the inhibition is -11.8%. With `CC1(C(=O)Nc2ccc3c(c2)OCCO3)CSCC(=O)N1CCOc1ccccc1` (stereo not given), the inhibition was -7.49%. Under `Cc1[nH]c2ccccc2c1C(=O)c1cc([C@H](NC(=O)OC(C)(C)C)C(C)C)sc1N` stands -5.4%; under `CN1CCN(CCC(=O)N/N=C/C=C2\N(C)c3ccccc3C2(C)C)CC1`, 28.4%. With `CC(=O)C[C@@H]1OC[C@H](C)N1S(=O)(=O)c1ccc(C)cc1`, the inhibition was -22.5%. Take `O=C(NNc1c2ccccc2nc2ccccc12)c1cc2ccccc2cc1O`: the inhibition is 65.3% (active). In the case of `CCCCCCCCN1C(=O)[C@@H](CC(=O)N2CCN(C(=O)OCC)CC2)C[C@@]2(C(=O)OC)C1=C[C@H](C1CCCC1)O[C@@H]2C`, the inhibition is -10.4%. Regarding `CCOc1ccc(OCc2ccc(C(=O)Nc3cccc(C)n3)o2)cc1`, the inhibition is 16.1%. Take `CCN(CC)CCN(C)C(c1ccnc2ccccc12)c1nnnn1-c1ccc2c(c1)OCCO2` (stereo not given): the inhibition is 4.47%. As for `COc1cccc(/C=C(/CC(=O)Nc2ccc(N3CCOCC3)cc2)c2nc3ccccc3s2)c1`, the inhibition is -10.9%.

For `O=C1c2ccccc2C(=O)N1CCC#Cc1ccc2cc(C3(O)CCCCC3)oc(=O)c2c1`, the inhibition was 75.1% (active). Under `COc1ccc(NC(=O)CN(C)C(=O)c2ccc(COc3ccccc3)o2)cc1` stands -57.5%; under `O=C(Cn1cnc2ccccc2c1=O)NCC1COc2ccccc2O1` (stereo not given), -0.58%; under `COc1ccc(-c2[nH]ncc2/C=N/NC(=O)c2cc(Br)ccc2O)c(OC)c1`, -4.36%.

As for `C/C(=N\N1CCN(Cc2ccc(C)cc2)CC1)c1ccco1`, the inhibition is -4.82%. For the compound `Cc1cc(C)n2c(NCc3ccccc3)c(CC(C)C)nc2n1`, the inhibition was -31.3%. Take `COc1ccc(OC)c2[nH]c(=O)c(CCNC(=O)C(=O)c3c[nH]c4ccccc34)cc12`: the inhibition was 64.7% (active).

As for `Cc1cccc(C)c1NC(=O)COC(=O)c1c(C)nn(-c2ccccc2)c1C`, the inhibition was -6.4%. Consider `CC(=O)N1Cc2cc(C(=O)NCc3cccc(F)c3)nc(-c3cccc(C4=CCCCC4)c3)c2[C@H]1CCO`, for which the inhibition is 18.2%.

As to `CC(=O)N1C[C@@H](CO)[C@@H](N(C)C(=O)C(C)(C)C)C[C@H]1c1ccccc1Br`, the inhibition is -17.9%. Regarding `COCOCCn1cc(CN2CCS(=O)(=O)N(Cc3ccc(-c4ccc(OC)cc4)cc3)C(CC(C)C)C2=O)nn1` (stereo not given), the inhibition was 54.1% (active). With `CSc1ccccc1C(=O)OCC(=O)N1CCN(C(C)=O)CC1`, the inhibition is -1.96%. Take `C[C@@H]1CC2=C(C(=O)OC(C)(C)O2)[C@@H](C2CC2)O1`: the inhibition was -2.56%.

Take `O=C(CCc1ccccc1)NNC(=O)COc1ccc(Cl)cc1`: the inhibition was -2.05%. `S=C(NCCc1ccccc1)N1CCn2cccc2C1c1ccncc1` (stereo not given): the inhibition was 76.5% (active). In the case of `C=CCN=C1NC(c2cccc(C(F)(F)F)c2)C(C(=O)OC)=C(C)N1C` (stereo not given), the inhibition was 5.15%. On to `COc1ccc(NC(=O)C2CCCN(S(=O)(=O)c3cccc4cccnc34)C2)cc1OC` (stereo not given), for which the inhibition is 66.5% (active). For the compound `CN1CCCc2nc(-c3ccccc3)ccc21`, the inhibition was -0.46%.

For the compound `CCOC(=O)[C@]12CCCC=C1N(CCC1=CCCCC1)C(=O)[C@H](CC(=O)N1CCOCC1)C2`, the inhibition is -9.23%. Under `C[C@H]1CN([C@@H](C)CO)C(=O)CCCn2nncc2CO[C@@H]1CN(C)C(=O)Nc1ccc(N2CCN(C)CC2)cc1` stands 5.42%; under `CCOc1ccccc1C(=O)N1CCC[C@@H]1C(=O)N1CCC[C@H]1C(=O)NCc1ccccc1`, -5.66%; under `O=C(CCNC(=O)Cn1ccc2ccccc2c1=O)NCCC1=CCCCC1`, -24.7%. As for `COc1ccccc1CC1(C)C(=O)Nc2ccc(OC(F)(F)F)cc21` (stereo not given), the figure is -12.2%; as for `CSc1ncc(C(=O)Nc2ccc(C)cc2C)c(C)n1`, -0.22%; as for `Cn1nccc1C(=O)NC1CCCc2c1cnn2-c1ccc(F)cc1F` (stereo not given), 4.98%.

`CCn1cc(/C=C2/SC(=S)NC2=O)c(C)n1`: the inhibition was -4.35%. Regarding `CN(CCc1ccccn1)C1CCCN(S(=O)(=O)c2ccccc2Cl)C1` (stereo not given), the inhibition was -19.7%. `COC(=O)c1c(-c2ccc(OC)cc2)c2c(c3c4ccccc4n(S(=O)(=O)c4ccc(C)cc4)c13)C(=O)N(C)C2`: the inhibition was -15.3%. Under `S=C(Nc1ccc(Br)cc1)NC1CCN(Cc2ccccc2)CC1` stands 51.4% (active); under `COc1cc(C#Cc2ccc3cc(CCCO)oc(=O)c3c2)cc(OC)c1`, 26.9%. As for `Cn1cccc1C(=O)NNC(=O)COc1ccc(Br)cc1`, the inhibition is 8.71%.

On to `CC(C)N(Cc1ccccc1)C(=O)COC(=O)c1cnccn1`, for which the inhibition was -3.08%. As for `Cc1cc(C)c2cc(C#N)c(N3CCNCC3)nc2c1`, the inhibition is 76.6% (active).

`Cc1noc(C)c1S(=O)(=O)N(CC(=O)NCc1ccc(Cl)cc1)c1ccc2c(c1)OCO2`: the inhibition is -0.54%. Turning to `COc1cccc(N2CCN(CC(=O)Nc3ccnn3C3CCCC3)CC2)c1`, the inhibition was 10.4%. As for `CSCCC(NC(=O)COc1ccccc1)C(=O)OCCOc1ccc(F)cc1` (stereo not given), the figure is 37.1%; as for `COC(=O)C1=C(C(=O)OC)C2C=C(C(C)C)C1C(=O)C2(C)O` (stereo not given), -37.3%; as for `COc1ccc(S(=O)(=O)N2CCCCCC2)cc1C(=O)N(C)Cc1cccc(OC)c1OC`, 3.09%. As for `CC(C)(C)C(c1nc2ccccc2[nH]1)n1c(Cc2csc3ccccc23)nc2ccccc21` (stereo not given), the figure is 11.6%.

`O=C(NCc1ccccc1)[C@@H]1CCCN1C(=O)[C@H]1CCCN1C(=O)c1cccc(Cl)c1`: the inhibition was -3.29%. With `Cn1c(=O)c2ccccc2n(CC(=O)Nc2ccc3c(c2)OCCO3)c1=O`, the inhibition was -4.86%. On to `CCCCn1nnnc1C(c1cc2ccccc2o1)N(C)Cc1ccc(Cl)c(Cl)c1` (stereo not given), for which the inhibition is -19.1%. `COC(=O)[C@@]12C[C@@H](CC(=O)NCCCCc3ccccc3)C(=O)N(CCc3ccc(OC)c(OC)c3)C1=CCC(C)(C)C2`: the inhibition was 22.4%. With `O=C(NCCN1CCOCC1)c1ccc2c(c1)N(Cc1cccc(Cl)c1)C(=O)c1ccccc1S2(=O)=O`, the inhibition is -0.54%.

In the case of `CCc1nnc(NC(=O)CSc2nnnn2-c2cccc(C(C)=O)c2)s1`, the inhibition was -22.1%. For the compound `COC(=O)C1(C(=O)OC)C/C=C\CN(S(=O)(=O)c2ccccc2[N+](=O)[O-])CCC1`, the inhibition was -2.45%. As to `COC(=O)c1ccccc1SC1CC(=O)N(c2cccc(C)c2)C1=O` (stereo not given), the inhibition was -3.32%. On to `C[C@H](O)[C@@H]1CN2CCc3ccc(-c4ccc5c(c4)OCO5)cc3[C@@H]2C[C@@H]1N(C)C(=O)C1CCCCC1`, for which the inhibition is -24.1%. Consider `CCOc1cc(N2CCOCC2)c(OCC)cc1NC(=O)C1=NN(c2cccc(C)c2)C(=O)CC1`, for which the inhibition is 44.9%. With `O=C1CCN(Cc2ccccc2)CCN1[C@H](CSc1ccccc1)c1ccccc1`, the inhibition was 15.6%.

Consider `O=C(NCCN1CCOCC1)c1cc(Sc2cccc(Cl)c2)nc2ccccc12`, for which the inhibition is -6.08%.

In the case of `Nc1[nH]c(C(=O)c2ccccc2)c(-c2ccncc2)c1C(=O)NCc1cccc2ccccc12`, the inhibition was 36.1%.
